# Most compounds without a hit are left out; they make up all but 0.54% or so of the library.
# ASAP1 inh – blocks human ASAP1-stimulated Arf1 GTP hydrolysis; Q9ULH1; 360,000 compounds, 0.19% hits; GDP FP detection; inhibition, % at 16.5 µM; in the data active = inhibition above about 25%;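 also: 0% = vehicle with enzyme and substrate and 100% = no enzyme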
# Target sequence (Q9ULH1 325-724 limits assumed): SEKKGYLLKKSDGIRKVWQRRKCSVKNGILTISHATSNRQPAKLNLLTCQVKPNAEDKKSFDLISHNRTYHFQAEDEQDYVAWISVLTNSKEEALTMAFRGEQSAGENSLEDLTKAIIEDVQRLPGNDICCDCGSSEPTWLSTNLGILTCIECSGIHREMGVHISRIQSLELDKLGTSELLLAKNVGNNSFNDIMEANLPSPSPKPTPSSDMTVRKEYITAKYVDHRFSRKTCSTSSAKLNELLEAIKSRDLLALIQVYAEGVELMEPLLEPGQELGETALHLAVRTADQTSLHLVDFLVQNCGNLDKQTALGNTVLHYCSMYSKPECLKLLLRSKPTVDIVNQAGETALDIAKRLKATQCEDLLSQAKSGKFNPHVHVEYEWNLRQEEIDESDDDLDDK
# PKD1 inh – blocks activity of human protein kinase D1; 200,000 compounds, 0.056% hits; Q15139; AID 797; PKD1 kinase fluorescence polarization assay; inhibition, % (no concentration beside the values); in the data active = inhibition above about 50%
# ARFGAP1 inh – rat ARFGAP1 inhibition; Arfgap1-stimulated ARF1 GTP hydrolysis, GDP FP detection; inhibition, % at 16.5 µM; 360,000 compounds, 0.26% hits;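 active = inhibition above a per-plate limit, mean inhibition of low control wells plus 3 SD, cut at about 25% in these data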;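 also: 0% = DMSO wells with enzyme and 100% = wells lacking Arfgap1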
# Target sequence (Q62848 1-136 limits assumed): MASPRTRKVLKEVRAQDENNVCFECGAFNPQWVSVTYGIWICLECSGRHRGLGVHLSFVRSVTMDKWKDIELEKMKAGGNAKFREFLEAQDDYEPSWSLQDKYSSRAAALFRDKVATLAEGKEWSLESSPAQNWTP
#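 Material – truncated rat Arfgap1 GAP domain · Buffer or medium – HEPES-based buffer, pH 7.5 · Reagent – human ARF1(Δ1-17)-GTP substrate · Dosing – 16.5 µM single point, 1.26% DMSO · Schedule – GTP hydrolysis reaction 2 h at 25 °C · Technique – GDP detection by fluorescence polarization · Benchmarks – No-Arfgap1 wells (100%) versus DMSO full-reaction wells (0%) · Repeats – single replicate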
# PP5 inh – PP5 (human) phosphatase inhibition; P53041; AID 1987; 320,000 compounds, 0.18% hits; inhibition, % at 6.7 µM; purified PP5c, OMFP substrate fluorescence;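 active = inhibition above the campaign's mean inhibition across all tested compounds plus 3 SD, cut at about 9.5% in these data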;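 also: 0% = DMSO only and 100% = 100 µM cantharidin control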
# PP5 inh confirm – confirmation of human PP5 phosphatase inhibitors; Purified PP5, fluorogenic phosphatase substrate, fluorescence; 460 compounds, 22% hits; shares compounds with PP5 inh; inhibition, % at 6.7 µM; in the data active = inhibition above about 9.5%
# PP1 inh counter – inhibits human PP1 phosphatase in PP5 counter-screen; shares compounds with PP5 inh; PP1 enzyme, fluorescent phosphatase substrate; inhibition, % at 6.7 µM; 460 compounds, 4% hits; AID 2355; in the data active = inhibition above about 16%
# Active calls of the source: *; . = not tested or not shown.
SMILES,ASAP1 inh,PKD1 inh,ARFGAP1 inh,PP5 inh,PP5 inh confirm,PP1 inh counter
Cn1c2ccccc2c(=O)n2c(=O)c3ccccc3cc12,.,-7,.,11*,29*,-4
CCCc1[nH]c2ccc(C#N)cc2c1CCC,-11,.,-3,13*,7,6
CC(C)(C)OC(=O)NCCCCCNC(=O)c1[nH]cnc1C(=O)N[C@@H](CCCCNC(=O)OC(C)(C)C)C(=O)OC(C)(C)C,.,-6,.,13*,5,6
Cc1cc2nc(-c3nnnn3-c3c(C)cccc3C)c(=O)[nH]c2cc1C,11,.,-7,.,.,.
COC(=O)c1cc2c(c3c4ccccc4n(S(=O)(=O)c4ccc(OC)cc4)c13)C(=O)N(Cc1ccccc1OC)C2,12,.,23,.,.,.
Fc1ccccc1OCCCCN1CCCCC1,-6,.,0,13*,-3,-5
CC(C)(C)NC(=O)c1ccc(NC(=O)c2ccccc2-c2ccccc2C(=O)O)cc1,9,.,-3,10*,-8,-7
Cc1ccccc1NC(=O)Nc1ccccc1C(=O)NCc1ccccc1,7,-3,21,17*,-3,-2
O=Nc1c(O)c2ccccc2c2ccccc12,5,.,-5,3,.,.
COc1cc(CNc2cccc3c2S(=O)(=O)N([C@H](C)c2ccccc2)C[C@@H](COCc2ccccc2)O3)cc(OC)c1OC,4,.,3,.,.,.
CC(C)C[C@H](NC(=O)c1nc[nH]c1C(=O)N[C@@H](CCCCNC(=O)OC(C)(C)C)C(=O)OC(C)(C)C)C(=O)OCc1ccccc1,6,.,-5,11*,8,9
CC(C)=CC(=O)N1CCCc2ccccc21,11,2,4,9.7*,-4,-6
COc1cccc(C(=O)N[C@H](C(=O)N2CCC[C@H]2C(=O)NCCc2ccccc2Cl)c2ccccc2)c1,-1,.,3,.,.,.
CC(C)(C)OC(=O)[C@H](Cc1ccccc1)NC(=O)c1nc[nH]c1C(=O)NC1CCN(C(=O)OC(C)(C)C)CC1,12,-1,3,10*,10*,10
COC(=O)C1(C)NC(c2ccc(O)cc2)C2C(=O)N(c3ccc(F)cc3)C(=O)C21 (stereo unspecified),11,.,-16,10*,-7,-6
C[C@H]1[C@@H]2C[C@@]3(O[C@H](c4ccccn4)N=C3C[C@@H]1c1ccccc1)N(Cc1ccncc1)C2=O,-4,.,0,.,.,.
CCN(CC)C1=CC2=CC(=C(C#N)C#N)CCC2CC1 (stereo unspecified),4,-40,-5,-61,-142,-48
CCCCOc1ccc(C(=O)Nc2ccc(N3CCN(C(C)=O)CC3)cc2)cc1,-9,0,2,12*,-4,-4
COCCNC(=S)N(C)[C@H]1C[C@H]2c3[nH]c4c(-c5ccc6c(c5)OCO6)cccc4c3CCN2C(=O)[C@H]1[C@H](C)O,17,.,-4,.,.,.
O=C(Nc1ccc(Nc2ccccc2)cc1)c1cccc(F)c1,3,.,-8,9.8*,3,2
CCOC(=O)/C=C/C(=O)Nc1ccc(S(=O)(=O)Nc2c(C)cc(C)cc2C)cc1,12,-12,-1,9.6*,3,5
COc1ccc(/C=N/Nc2cc(N3CCCC3)nc(N3CCCC3)n2)cc1,9,3,9,16*,34*,18*
Cc1cccc(NC(=O)c2nc[nH]c2C(=O)N[C@@H](CCCCNC(=O)OC(C)(C)C)C(=O)OC(C)(C)C)c1,7,.,11,11*,5,6
CC(C)C[C@H](NC(=O)c1[nH]cnc1C(=O)N[C@@H](C)c1ccccc1)C(=O)OC(C)(C)C,5,4,6,9.9*,9.7*,9
CCOC(=O)NC(NC(=S)Nc1ccccc1[N+](=O)[O-])C(Cl)(Cl)Cl (stereo unspecified),5,-6,12,11*,-6,-4
SMILES,ASAP1 inh,PKD1 inh,ARFGAP1 inh,PP5 inh,PP5 inh confirm,PP1 inh counter
CN1CCC(N2CCN(C3CN(Cc4cn(Cc5cccc(C(F)(F)F)c5)nn4)S(=O)(=O)C3)CC2)CC1 (stereo unspecified),-6,.,0,.,.,.
O=C(O)C1C2C=CC(O2)C1C(=O)Nc1cccc(C(F)(F)F)c1 (stereo unspecified),1,.,-10,33*,-3,6
CC(C)c1ccc(C(O)P(=O)(OCc2ccccc2)c2ccc(N(C)C)cc2)cc1 (stereo unspecified),-6,.,5,9.7*,5,6
O=c1oc2ccc(Cl)cc2nc1/C=C(\O)c1cccs1,-10,.,9,12*,-4,-3
COC(=O)C1=C(C)N(Cc2ccc(C(F)(F)F)cc2)C(=NCC2CC2)NC1c1ccccc1 (stereo unspecified),7,.,5,.,.,.
Oc1cccc(Nc2nc(O)c(/C=C3\C=Nc4ccccc43)s2)c1,3,.,6,0,.,.
O=C(Nc1nccs1)c1cc2sccc2n1Cc1ccc(F)cc1,-1,-6,-10,10*,-6,-1
COC(=O)CCC(=O)OC1(C)C(=O)C2=CN(CCN3CCOCC3)C(c3ccc(OC)cc3)=CC2=C(Br)C1=O (stereo unspecified),.,.,.,11*,37*,10
O=C(Cc1c[nH]c2ccccc12)Nc1ccc(Nc2cccnc2)c(-c2ccc(F)c(F)c2)c1,6,.,7,.,.,.
Cc1ccccc1CN1[C@@H](C)[C@H](c2ccccc2)Oc2cccc(NCC(C)C)c2S1(=O)=O,-6,.,11,.,.,.
COc1cccc(NC2=C(NCCO)C(=O)c3ccccc3C2=O)c1,0,.,2,3,.,.
O=C(Cc1c[nH]c2ccccc12)Nc1ccc(Nc2cccnc2)c(-c2ccc(-c3ccccc3)cc2F)c1,16,.,14,.,.,.
C=CCn1c(NC(=O)c2ccccc2Cl)c(C#N)c2nc3ccccc3nc21,-10,-6,-12,11*,28*,4
NC(=O)c1cccc2c1-c1ccccc1/C2=N/NC(N)=S,-4,.,-11,4,.,.
Cc1cccc(OCC(=O)N/N=C/c2sc(=O)n(Cc3cccc(C(=O)O)c3)c2Cl)c1,-11,.,0,13*,-3,-1
CCOc1cc(CNc2ncc(-c3ccc(OC)cc3)n2C)ccc1O,-5,-3,-8,10*,1,-3
C[C@H](O)[C@@H]1C(=O)N2CCc3c([nH]c4c(-c5ccccc5)cccc34)[C@@H]2C[C@@H]1N(C)C(=O)Nc1ccccc1,7,.,0,.,.,.
CCOC(=O)[C@]12CCC=C1N(Cc1cccc3ccccc13)C(=O)[C@H](CC(=O)NCc1ccc(C)o1)C2,-12,.,-6,.,.,.
CCOc1ccccc1NC(=O)C1C2C=CC(O2)C1C(=O)O (stereo unspecified),12,-6,-5,30*,2,11
O=C(N/N=C/c1ccc([N+](=O)[O-])o1)c1cc2ccccc2o1,5,.,-5,0,.,.
Nc1ccc2nc3c(=O)n(CCc4ccccc4)c(=O)[nH]c3nc2c1,-6,.,-4,-3,.,.
O=C(NS(=O)(=O)c1ccccc1[N+](=O)[O-])[C@H]1O[C@@H](n2ccc(=O)[nH]c2=O)[C@H](O)[C@@H]1O,1,.,-2,.,.,.
CCOC(=O)/C(C#N)=C1/C=C(C)NC(c2ccccc2O)=N1,-17,-20,-3,12*,-1,2
Cc1c(NC(=S)N/N=C/c2cc([N+](=O)[O-])ccc2O)c(=O)n(-c2ccccc2)n1C,-5,.,2,12*,-7,-3

# High-throughput results from PubChem BioAssay.
